ChEMBL document CHEMBL4152256, “Structure-activity relationship of new antimalarial 1-aryl-3-susbtituted propanol derivatives: Synthesis, preliminary toxicity profiling, parasite life cycle stage studies, target exploration, and targeted delivery” (Eur J Med Chem, 2018)
Calls of active or inactive are those of the source. The calls are words filed in the database; no cut-off is given here.

Assays:
[1] = Genotoxicity in Salmonella typhimurium TA1535 harboring pSK1002 assessed as survival at 0.002 mg/ml in absence of Sprague-Dawley rat liver S9 fraction after by SOS/umu assay relative to control; type: toxicity, organism-based; settings: salmonella enterica subsp. enterica serovar typhimurium, read-out: Survival
[2] = Genotoxicity in Salmonella typhimurium TA1535 harboring pSK1002 assessed as umu gene induction at 0.001 mg/ml in absence of Sprague-Dawley rat liver S9 fraction after by SOS/umu assay relative to control; type: toxicity, organism-based; settings: salmonella enterica subsp. enterica serovar typhimurium, read-out: FC
[3] = Genotoxicity in Salmonella typhimurium TA1535 harboring pSK1002 assessed as umu gene induction at 0.0002 mg/ml in presence of Sprague-Dawley rat liver S9 fraction after by SOS/umu assay relative to control; type: toxicity, organism-based; settings: salmonella enterica subsp. enterica serovar typhimurium, read-out: FC
[4] = Genotoxicity in Salmonella typhimurium TA1535 harboring pSK1002 assessed as umu gene induction at 0.0005 mg/ml in absence of Sprague-Dawley rat liver S9 fraction after by SOS/umu assay relative to control; type: toxicity, organism-based; settings: salmonella enterica subsp. enterica serovar typhimurium, read-out: FC
[5] = system: Plasmodium falciparum; test: Antiplasmodial activity against multidrug-resistant Plasmodium falciparum FCR-3 by [3H]-hypoxanthine incorporation assay; type: functional, organism-based, FCR-3/Gambia; settings: Plasmodium falciparum, FCR-3/Gambia
Summary of the method: (§1)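 Blood-stage P. falciparum 3D7 and FCR-3 were tested by a modified [3H]-hypoxanthine incorporation assay. Chloroquine was the reference in all runs.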

[6] = Genotoxicity in Salmonella typhimurium TA1535 harboring pSK1002 assessed as umu gene induction at 0.0005 mg/ml in presence of Sprague-Dawley rat liver S9 fraction after by SOS/umu assay relative to control; type: toxicity, organism-based; settings: salmonella enterica subsp. enterica serovar typhimurium, read-out: FC
[7] = Genotoxicity in Salmonella typhimurium TA1535 harboring pSK1002 assessed as umu gene induction at 0.002 mg/ml in presence of Sprague-Dawley rat liver S9 fraction after by SOS/umu assay relative to control; type: toxicity, organism-based; settings: salmonella enterica subsp. enterica serovar typhimurium, read-out: FC
[8] = Solubility of the compound in DSPC:cholesterol:DSPE-PEG2000-Mal:DOPE-Rho lipid mixture at 250 uM; type: physicochemical
Summary of the method: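 Compound added at 250 µM drug to the initial liposome lipid mixture (10 mM total lipid); precipitation and UV-visible absorbance above 300 nm assessed after encapsulation, removal of unencapsulated material and extraction with 1% w/v SDS in RPMI-A.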

[9] = Selectivity index, ratio of CC50 for human HepG2A16 cells by MTT assay to IC50 for multidrug-resistant Plasmodium falciparum FCR-3; type: toxicity; settings: HepG2A16 cells, read-out: Ratio CC50/IC50
Summary of the method: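 HepG2-A16 human hepatoma cells were tested by MTT viability assay to give CC50. Blood-stage activity was measured against the multidrug-resistant P. falciparum FCR-3 strain by [3H]-hypoxanthine incorporation to give IC50. SI = CC50 HepG2 / FCR-3 IC50.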

[10] = Genotoxicity in Salmonella typhimurium TA1535 harboring pSK1002 assessed as survival at 0.002 mg/ml in presence of Sprague-Dawley rat liver S9 fraction after by SOS/umu assay relative to control; type: toxicity, organism-based; settings: salmonella enterica subsp. enterica serovar typhimurium, read-out: Survival
[11] = Genotoxicity in Salmonella typhimurium TA1535 harboring pSK1002 assessed as survival at 0.0005 mg/ml in absence of Sprague-Dawley rat liver S9 fraction after by SOS/umu assay relative to control; type: toxicity, organism-based; settings: salmonella enterica subsp. enterica serovar typhimurium, read-out: Survival
[12] = Genotoxicity in Salmonella typhimurium TA1535 harboring pSK1002 assessed as survival at 0.0002 mg/ml in presence of Sprague-Dawley rat liver S9 fraction after by SOS/umu assay relative to control; type: toxicity, organism-based; settings: salmonella enterica subsp. enterica serovar typhimurium, read-out: Survival
[13] = Cytotoxicity against human HepG2A16 cells by MTT assay; type: cell-based; settings: HepG2A16 cells
Summary of the method: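 MTT viability assay on HepG2-A16 cells, giving CC50 values.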

[14] = Genotoxicity in Salmonella typhimurium TA1535 harboring pSK1002 assessed as survival at 0.001 mg/ml in absence of Sprague-Dawley rat liver S9 fraction after by SOS/umu assay relative to control; type: toxicity, organism-based; settings: salmonella enterica subsp. enterica serovar typhimurium, read-out: Survival
[15] = Genotoxicity in Salmonella typhimurium TA1535 harboring pSK1002 assessed as survival at 0.0005 mg/ml in presence of Sprague-Dawley rat liver S9 fraction after by SOS/umu assay relative to control; type: toxicity, organism-based; settings: salmonella enterica subsp. enterica serovar typhimurium, read-out: Survival
[16] = Genotoxicity in Salmonella typhimurium TA1535 harboring pSK1002 assessed as survival at 0.004 mg/ml in presence of Sprague-Dawley rat liver S9 fraction after by SOS/umu assay relative to control; type: toxicity, organism-based; settings: salmonella enterica subsp. enterica serovar typhimurium, read-out: Survival
[17] = Genotoxicity in Salmonella typhimurium TA1535 harboring pSK1002 assessed as umu gene induction at 0.002 mg/ml in absence of Sprague-Dawley rat liver S9 fraction after by SOS/umu assay relative to control; type: toxicity, organism-based; settings: salmonella enterica subsp. enterica serovar typhimurium, read-out: FC
[18] = Genotoxicity in Salmonella typhimurium TA1535 harboring pSK1002 assessed as umu gene induction at 0.0002 mg/ml in absence of Sprague-Dawley rat liver S9 fraction after by SOS/umu assay relative to control; type: toxicity, organism-based; settings: salmonella enterica subsp. enterica serovar typhimurium, read-out: FC
[19] = system: Plasmodium berghei; test: Antiplasmodial activity against Plasmodium berghei ANKA infected in mouse assessed as inhibition of parasitemia at 50 mg/kg/day, po for 4 consecutive days starting from 2 hrs post infection by MSF assay relative to control; type: functional
Summary of the method: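 Swiss male mice (20 ± 2 g) infected ip with 10^7 P. berghei ANKA parasitized cells (day 0). Five per group dosed orally 2 h after infection and daily on days 0–3. Test compounds at 50 mg/kg/day in water:DMSO; chloroquine diphosphate at 3 mg/kg/day; vehicle controls. Parasitemia measured on day 4 by MSF assay; survival checked daily.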

[20] = system: Plasmodium falciparum; test: Antiplasmodial activity against chloroquine-sensitive Plasmodium falciparum 3D7 by [3H]-hypoxanthine incorporation assay; type: functional, organism-based; settings: Plasmodium falciparum, 3D7; summary of the method: as §1
[21] = Genotoxicity in Salmonella typhimurium TA1535 harboring pSK1002 assessed as survival at 0.004 mg/ml in absence of Sprague-Dawley rat liver S9 fraction after by SOS/umu assay relative to control; type: toxicity, organism-based; settings: salmonella enterica subsp. enterica serovar typhimurium, read-out: Survival
[22] = system: Plasmodium berghei; test: Antiplasmodial activity against Plasmodium berghei ANKA infected in mouse assessed as mouse survival time at 50 mg/kg/day, po for 4 consecutive days starting from 2 hrs post infection by MSF assay; type: functional
Summary of the method: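 Swiss male mice (20 ± 2 g) infected i.p. with 10^7 P. berghei ANKA parasitized cells in 0.1 mL 0.9% saline (day 0). Oral dosing began 2 h post-infection and continued daily on days 0–3, five mice per batch. Test drugs were given at 50 mg/kg/day in water:DMSO and chloroquine diphosphate at 3 mg/kg/day; a vehicle control was included. Survival was checked daily, and parasitemia was read on day 4 by modified MSF assay.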

[23] = Genotoxicity in Salmonella typhimurium TA1535 harboring pSK1002 assessed as umu gene induction at 0.004 mg/ml in absence of Sprague-Dawley rat liver S9 fraction after by SOS/umu assay relative to control; type: toxicity, organism-based; settings: salmonella enterica subsp. enterica serovar typhimurium, read-out: FC
[24] = Genotoxicity in Salmonella typhimurium TA1535 harboring pSK1002 assessed as umu gene induction at 0.004 mg/ml in presence of Sprague-Dawley rat liver S9 fraction after by SOS/umu assay relative to control; type: toxicity, organism-based; settings: salmonella enterica subsp. enterica serovar typhimurium, read-out: FC
[25] = Genotoxicity in Salmonella typhimurium TA1535 harboring pSK1002 assessed as survival at 0.0002 mg/ml in absence of Sprague-Dawley rat liver S9 fraction after by SOS/umu assay relative to control; type: toxicity, organism-based; settings: salmonella enterica subsp. enterica serovar typhimurium, read-out: Survival
[26] = Genotoxicity in Salmonella typhimurium TA1535 harboring pSK1002 assessed as umu gene induction at 0.001 mg/ml in presence of Sprague-Dawley rat liver S9 fraction after by SOS/umu assay relative to control; type: toxicity, organism-based; settings: salmonella enterica subsp. enterica serovar typhimurium, read-out: FC
[27] = Genotoxicity in Salmonella typhimurium TA1535 harboring pSK1002 assessed as survival at 0.001 mg/ml in presence of Sprague-Dawley rat liver S9 fraction after by SOS/umu assay relative to control; type: toxicity, organism-based; settings: salmonella enterica subsp. enterica serovar typhimurium, read-out: Survival
[28] = system: Plasmodium falciparum; test: Antiplasmodial activity against Plasmodium falciparum FCR-3 sporozoites infected in human primary hepatocytes treated simultaneously with infection by DAPI staining based HCS analysis; type: functional, organism-based, FCR-3/Gambia; settings: Plasmodium falciparum, FCR-3/Gambia; read-out: IC50
[29] = Cytotoxicity against human primary hepatocytes after 48 hrs by MTT assay; type: cell-based, Hepatocyte
Summary of the method: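 Primary human hepatocytes seeded at 2 × 10^5/well and grown 24 h at 37 °C, 5% CO2. Compound dilutions added in triplicate for 48 h. MTT (2 mg/mL) added for 4 h, then DMSO for 20 min; absorbance read at 550 nm. Untreated and diluent controls included; CC50 calculated.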

[30] = Selectivity index, ratio of CC50 for human primary hepatocytes to IC50 for Plasmodium falciparum FCR-3 sporozoites infected in human primary hepatocytes; type: toxicity, cell-based; settings: read-out: Ratio CC50/IC50
Summary of the method: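 Primary human hepatocytes were plated at 8 × 10^4 per well on collagen and infected with P. falciparum sporozoites (2.5 × 10^4 per well). Compounds were given at infection from 10 µg/mL plus seven dilutions, refreshed every 24 h, for 8 days. EEFs were read by Hsp70 immunostaining. […] Two independent experiments were run.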

[31] = system: Plasmodium berghei; test: Antiplasmodial activity against GFP-fused Plasmodium berghei sporozoites infected in human HepG2A16 cells treated simultaneously with infection by fluorescence microscopic analysis; type: functional, organism-based; settings: Plasmodium berghei, HepG2A16; read-out: IC50
Summary of the method: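 HepG2-A16 cells (3 × 10^4/well, collagen-coated) infected with PbGFP sporozoites (5 × 10^3 to 1 × 10^4/well) and treated at the same time. Top concentration 10 µg/mL in DMEM, seven serial dilutions. Medium and compound renewed at 3 h and every 24 h. After 40 h at 37 °C: methanol fixation, anti-Plasmodium Hsp70 immunolabeling, Alexa 594 secondary, DAPI; high-content imaging.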

[32] = Selectivity index, ratio of CC50 for human HepG2A16 cells to IC50 for GFP-fused Plasmodium berghei sporozoites infected in human HepG2A16 cells; type: toxicity, cell-based; settings: read-out: Ratio CC50/IC50
Summary of the method: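 HepG2-A16 cells were grown at 3 × 10^4 per well on collagen and infected with GFP P. berghei sporozoites (5 × 10^3 to 1 × 10^4 per well) from A. stephensi salivary glands. Compounds were added at infection, from 10 µg/mL top plus seven serial dilutions, and refreshed at 3 h and then every 24 h. After 40 h at 37 °C, EEFs were methanol-fixed, anti-Hsp70 immunolabelled and counted by high-content imaging. SI = HepG2 CC50 / liver-stage IC50.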

OC(CCN1CCN(C(c2ccccc2)c2ccccc2)CC1)c1ccc(F)cc1 (centres undefined)
viability at 0.002 mg/ml [1]: 95.9% | fold induction at 0.001 mg/ml [2]: 1 | fold induction at 0.0002 mg/ml [3]: 1 | fold induction at 0.0005 mg/ml [4]: 1 | IC50 [5]: 620 nM | fold induction at 0.0005 mg/ml [6]: 1.1 | fold induction at 0.002 mg/ml [7]: 1.1 | solubility [8]: Insoluble | selectivity ratio [9]: 406 | viability at 0.002 mg/ml [10]: 89.6% | viability at 0.0005 mg/ml [11]: 100% | viability at 0.0002 mg/ml [12]: 101% | CC50 [13]: 252 µM | viability at 0.001 mg/ml [14]: 94.9% | viability at 0.0005 mg/ml [15]: 86.4% | viability at 0.004 mg/ml [16]: 87% | fold induction at 0.002 mg/ml [17]: 1.5 | fold induction at 0.0002 mg/ml [18]: 1.1 | inhibition [19]: inactive | IC50 [20]: 1080 nM | viability at 0.004 mg/ml [21]: 97.8% | MSD [22]: 8 days | fold induction at 0.004 mg/ml [23]: 1 | fold induction at 0.004 mg/ml [24]: 1 | viability at 0.0002 mg/ml [25]: 102% | fold induction at 0.001 mg/ml [26]: 1 | viability at 0.001 mg/ml [27]: 95.7%

COc1cc(NC(C)CCCN)c2ncccc2c1 (centres undefined) [PRIMAQUINE]
IC50 [28]: 400 nM | CC50 at 48 h [29]: 54 µM | IC50 [5]: 1180 nM | selectivity ratio [30]: 135 | IC50 [31]: 3.65 µM | CC50 [13]: 120 µM | selectivity ratio [32]: 32.9
